Laboratory results published in ChEMBL document CHEMBL4513216, “Probing the Open Global Health Chemical Diversity Library for Multistage-Active Starting Points for Next-Generation Antimalarials” (ACS Infect Dis, 2020).

Test: Toxicity liver stage against HepG2, at 10uM
Assay type: cell-based
Design: test concentration 10 uM, cell line HepG2-A16-CD81EGFP
Details: human, HepG2-A16-CD81EGFP cells; read-out: INHIBITION
Procedure, shortened: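 Uninfected HepG2-A16-CD81EGFP cells, 3 × 10^3 per well, 1536-well, plated on prespotted compound at 10 μM final, parasite-free screening media added to match infected plates; puromycin 10 μM positive, DMSO 0.5% negative; run in parallel with 48 h PbLuc assay at 37 °C, 5% CO2; viability by CellTiter-Glo luminescence, normalized to controls.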

| Compound | cytotoxicity at 10 µM [%] |
| --- | --- |
| Cc1nnc(N(CCC#N)CCC#N)s1 | -0.402 |
| CCC(C)(C)n1nnnc1C(c1cccs1)N1CCCCC1 (stereo not given) | 2.09 |
| COc1ccccc1CNc1c(O)c(=O)c1=O | 4.65 |
| COc1cccc(NC(=O)Nc2ccc3c(c2)CC(=O)N3)c1 | -2.35 |
| O=C(C1CCSCC1)N1CC[C@H]2OCC[C@@]2(COCC2CC2)C1 | -1.16 |
| Cn1nc(C(=O)N2CCCC2)c2c1CN(CC1CCOCC1)C2 | -2.51 |
| CNC(=O)[C@@H]1C[C@H]2CN(C(=O)c3ccccn3)C[C@H]2N1C(C)C | 7.45 |
| O=C(Cc1ccccn1)N1CCC2(CC1)CN(c1ccccn1)CCO2 | 8.85 |
| CN(C)C(=O)N1CCN(C(=O)c2ccc(Cl)cc2)CC2(CNC(=O)C2)C1 (stereo not given) | 10.5 |
| O=C1CCSCC(C(=O)N2CCOCC2)N1 (stereo not given) | -11.3 |
| COC(=O)c1sccc1S(=O)(=O)N1CCC(Oc2cccnn2)CC1 | -4.82 |
| COCCN1C(=O)CCC12CCN(C(=O)CC1CC1)CC2 | 3.73 |
| CC(C(=O)N1CCN(C)CC1)n1cc(Br)cn1 (stereo not given) | 3.6 |
| c1cnc(-c2nn3c(CN4CCCCCC4)nnc3s2)cn1 | 10.8 |
| CNC(=O)[C@@H]1CN(C(=O)COC)C[C@H]1c1ccnc(N2CCCC2)n1 | 2.75 |
| Cc1cc(Nc2cnccn2)cc(C2CCCN2)n1 (stereo not given) | 2.54 |
| CC(C)(C)c1nnc2n1C(C(=O)N1CCCC1)CC2 (stereo not given) | 1.61 |
| Cc1ccc(C(=O)N2CCC3(CCCCC3)C2)c(=O)[nH]1 | -2.47 |
| CC(C)C(=O)N1CCCC1C(=O)Nc1ccc(F)c(F)c1 (stereo not given) | -1.57 |
| CCN(CC)C(=O)CNC(=O)N1CCC(c2ccc(OC)cc2)C1 (stereo not given) | -5.51 |
| CC(C)(C)n1nc(C(=O)NCC2(C(N)=O)CCOCC2)cc1C1CC1 | -15.9 |
| N#CC(NC(=O)CC1CCSCC1)c1cnn(-c2ccccc2)c1 (stereo not given) | 6.1 |
| Cc1cnn(C2CCCN(C(=O)Cn3ccc(=O)n(C)c3=O)C2)c1 (stereo not given) | 1.99 |

| Compound | cytotoxicity at 10 µM [%] |
| --- | --- |
| CN(Cc1cn[nH]c1-c1ccc(F)cc1)C(=O)CCC1CC1 | 9.12 |
| O=C(CN1CCOc2ccccc2C1)NCc1cc2n(n1)CCNC2 | 1.03 |
| COCCC(=O)N(Cc1cccnc1)CC1CCN(C2CCCC2)CC1 | -5 |
| CCOCc1nc2c(c(NCCNC(C)=O)n1)CCN(C(C)=O)CC2 | 9.93 |
| CC(=O)Nc1ncc(S(=O)(=O)N2CCOCC2)s1 | 4.81 |
| CN1CCC(Oc2ccc(NC(=O)c3ccccc3)cc2)CC1 | -5.13 |
| O=C(NC1CC(=O)N(Cc2cccc(F)c2)C1)c1ccncc1 (stereo not given) | -7.41 |
| CC(=O)N1CCCC1c1ccc(C(=O)N2CCOCC2)s1 (stereo not given) | 6.92 |
| Fc1ccc2[nH]c(C3CCCN3CCc3ccccn3)nc2c1 (stereo not given) | -9.7 |
| CN(C)CC(=O)N1CCCC2(CCC(=O)N(CCc3c[nH]cn3)C2)C1 (stereo not given) | -8.77 |
| CCOCCn1nc(C)cc1C(=O)N1CCN(C(C)C)C(CC)C1 (stereo not given) | -14.2 |
| CCC(NC(=O)C1CCN(S(=O)(=O)N(C)C)CC1)c1ccc(C)c(C)c1 (stereo not given) | -1.02 |
| NC(=O)c1cnn2c1NCC(CNCCc1cccs1)C2 (stereo not given) | -9.63 |
| CC(NC(=O)NCCCn1cncn1)c1ccc2c(c1)OCCO2 (stereo not given) | -6.85 |
| CCc1nnc2n1CCN(Cc1nc(-c3ccoc3)no1)C2 | -4.1 |
| CSCCCN1CCCC1c1noc(C)n1 (stereo not given) | -7.59 |
| Fc1cnc(N2CC[C@@H](N3CCOCC3)[C@@H]2Cc2ccncc2)nc1 | 0.81 |
| COCC1c2c(cnn2C)CCN1Cc1ccc(F)cc1 (stereo not given) | -10.6 |
| CN(C)Cc1cnc2n1CCN(C(=O)NCc1ccccc1)CC2 | -6.41 |
| Cc1nc(-c2cc(C(=O)N3CCCN(C)CC3)c3ccccn23)cn1C | 5.59 |
| CN(C)CC(=O)N1CCC2(CCc3ccc(-c4ccncc4)cc32)CC1 | 6.34 |
| O=C(NC1CC1)[C@H]1C[C@H]2OCC[C@H]2N(CC2CC2)C1 | 2.76 |
